SENP6 inh = inhibitors of human SENP6 protease | Recombinant SENP6 catalytic domain, aminoluciferin luminescence | 1.8% of 330,000 active | Q9GZR1 | inhibition, % at 10 µM;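 active = inhibition above about 50% at the single tested dose, limit read from the data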;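 also: plate controls were DMSO wells with enzyme for no effect and DMSO wells lacking enzyme for full effect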
Platelet DG rel = modulates dense granule release in human platelets. AID 1663. 0.22% of 300,000 active. inhibition, %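 (compounds screened at 7.5 µM in platelet-rich plasma)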. human platelet-rich plasma, SFLLRN dense granule ATP release, luminescence;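 active = mean replicate score, as percent of positive control, at or above 50; inconclusive = mean below 50 but at least one replicate at or above 50; inactive = mean and every replicate below 50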
SENP8 block-1 = SENP8 (human) protease inhibition. 0.64% of 360,000 active. inhibition, % at 20 µM. Q96LD8. recombinant SENP8, Nedd8 substrate fluorescence; in the data active = inhibition mostly above about 40%, no sharp cut-off; inactive = mostly below about 27%
SENP8 block-2 = blocks the human protease SENP8. Q96LD8. purified SENP8, Z-RLRGG-aminoluciferin cleavage, luminescence. inhibition, % at 10 µM. 1.2% of 330,000 active; in the data active = inhibition above about 50%
SENP7 block = blocks the human protease SENP7; inhibition, % at 5 µM; 1.5% of 330,000 active; recombinant SENP7, Z-RLRGG-aminoluciferin luminescence, 40 min; Q9BQF6;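 active = inhibition above about 50% at the single test dose, limit read from the data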;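 also: plate controls were DMSO with enzyme for no effect and no enzyme buffer wells for full effect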
Target sequence (Q9BQF6 706-1050 limits assumed): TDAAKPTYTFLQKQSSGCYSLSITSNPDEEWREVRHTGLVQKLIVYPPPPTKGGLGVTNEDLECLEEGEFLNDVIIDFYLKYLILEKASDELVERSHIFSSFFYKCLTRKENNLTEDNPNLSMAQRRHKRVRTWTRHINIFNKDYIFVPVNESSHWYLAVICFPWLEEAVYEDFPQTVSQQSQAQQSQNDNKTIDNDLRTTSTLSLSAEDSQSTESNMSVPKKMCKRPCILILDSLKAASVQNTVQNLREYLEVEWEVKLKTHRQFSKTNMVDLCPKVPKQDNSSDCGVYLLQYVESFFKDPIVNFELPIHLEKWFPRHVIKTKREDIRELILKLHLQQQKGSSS
SENP1 FRET inh = SENP1 (human) catalytic domain inhibition | inhibition, % at 10 µM | 0.21% of 360,000 active | Q9P0U3 | recombinant SENP1 catalytic domain, CyPet-SUMO1-YPet FRET cleavage;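 active = inhibition at least 30% at 10 µM, raw YFP signal under a set limit, fluorescence ratio 0.5 to 1.5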;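 also: 0% = enzyme with DMSO and 100% = no enzyme wells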
Target sequence (Q9P0U3 419-644 limits assumed): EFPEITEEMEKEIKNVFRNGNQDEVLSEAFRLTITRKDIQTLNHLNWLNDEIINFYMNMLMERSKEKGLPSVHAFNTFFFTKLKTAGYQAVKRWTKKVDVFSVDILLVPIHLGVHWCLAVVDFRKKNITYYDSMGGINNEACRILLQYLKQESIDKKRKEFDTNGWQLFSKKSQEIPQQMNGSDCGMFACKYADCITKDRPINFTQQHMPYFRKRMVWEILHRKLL
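Test system: hSENP1 catalytic domain, recombinant; Amount: 20 pM final SENP1 enzyme; Medium: Tris pH 8 buffer plus EDTA, NaCl, BME, BSA, NP40, catalase; Schedule: 50 min enzyme reaction, room temperature, light-protected; Technique: FRET fluorescence in CFP and YFP emission channels; Controls: no-enzyme wells low, DMSO-plus-enzyme wells high control.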
SENP8 conf = human SENP8 inhibition, confirmed; shares compounds with SENP7 block; Recombinant SENP8, Z-RLRGG-aminoluciferin luminescence, 60 min; inhibition, % at 12.5 µM; 40% of 6,200 active; AID 488912;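 active = mean inhibition across replicates above about 50%, limit read from the data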
SENP6 conf = human SENP6 inhibition, confirmed | 58% of 6,200 active | shares compounds with SENP7 block | inhibition, % at 12.5 µM | AID 488915 | recombinant SENP6, Z-RLRGG-aminoluciferin luminescence
SENP7 conf = human SENP7 inhibition, confirmed | shares compounds with SENP7 block | recombinant SENP7, Z-RLRGG-aminoluciferin luminescence, 40 min | inhibition, % at 12.5 µM | 69% of 6,200 active | AID 488917
Casp3 select = selectivity test for SENP inhibitors: human caspase-3 inhibition. purified caspase-3, Z-DEVD-aminoluciferin luminescence, 60 min. shares compounds with SENP7 block. 60% of 6,200 active. inhibition, % at 12.5 µM;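 active = mean inhibition above about 50%, limit read from the data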;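 also: plate controls were enzyme with DMSO for no effect and wells without caspase-3 for full effect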
Luc interf = counter-screen for SENP inhibitors: luminescence interference. shares compounds with SENP7 block. Pre-incubated SENP8/Z-RLRGG-aminoluciferin, luciferase luminescence interference. inhibition, % at 12.5 µM. 39% of 6,200 active;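 active = mean inhibition above about 50% when retested at one dose, limit read from the data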;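 also: plate controls were DMSO wells with completed reaction for no effect and substrate without enzyme for full effect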
* hit, by the source's call; ? = inconclusive; . = not tested or not shown. Most compounds without a hit are left out; they make up all but 2.6% or so of the library.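 The calls were made as follows, unless noted: active = mean inhibition above about 50% in the one-dose retest (limit read from the data); inactive = the rest.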

SMILES	SENP6 inh	Platelet DG rel	SENP8 block-1	SENP8 block-2	SENP7 block	SENP1 FRET inh	SENP8 conf	SENP6 conf	SENP7 conf	Casp3 select	Luc interf
CCOC(=O)c1c(C)n(C)c2ccc(OC(=O)c3ccco3)cc12	-5	-1	22	3	6	1	.	.	.	.	.
CCOc1ccc(C(=O)Nc2cccc(C(=O)O)c2)cc1Cl	95*	6	19	97*	100*	-1	98*	99*	102*	90*	98*
COc1ccc(/C=N/NC(=O)c2cccnc2)cc1	-21	-9	0	-7	-7	1	.	.	.	.	.
Cc1ccc(OCc2nc(-c3ccccn3)no2)c(Br)c1	82*	8	33	90*	96*	3	1	96*	102*	91*	93*
CN(C)C(CNC(=O)Cc1cccc(C(F)(F)F)c1)c1ccco1 (stereo not given)	-6	-5	-61	-1	3	-13	.	.	.	.	.
O=[N+]([O-])c1ccc(C=NNC(=S)Nc2ccc(F)cc2)cc1	.	.	28	.	.	6	.	.	.	.	.
O=C(COc1ccc2c3c(c(=O)oc2c1)CCC3)Nc1ccccn1	1	8	-242	38	89*	5	31	28	14	66*	19
Cc1cccc(C(=O)NCC(=O)N2CC=C(c3ccccc3)CC2)c1	-15	.	1	-3	-4	-2	.	.	.	.	.
COc1ccc(CNC(=O)c2csc3c2CCCC3)cc1	-17	.	11	-6	-2	2	.	.	.	.	.
CCCc1[nH]n(-c2nc3ccccc3s2)c(=O)c1C=NCCCN(CC)CC	68*	-11	13	42	40	2	49	22	33	60*	57*
Cc1ccc(C(=O)OCC(=O)NC(=O)c2ccc(C(C)(C)C)cc2)c(O)c1	-21	1	-112	-14	8	1	.	.	.	.	.
CCn1c(SCC(=O)NCc2ccco2)nc2c1c(=O)n(C)c(=O)n2C	1	3	8	-6	-5	4	.	.	.	.	.
Cc1ccsc1/C=N/Nc1nc2ccccc2s1	87*	-2	-173	72*	86*	-3	-9	62*	87*	47	58*
O=C(O)c1cc(N=Cc2c(O)c3ccccc3oc2=O)ccc1O	94*	6	-282	74*	91*	-30	93*	86*	101*	38	95*
CC(=O)Nc1ccc(S(=O)(=O)NNc2cccc(C)c2)cc1	9	8	20	0	8	1	.	.	.	.	.
Cc1ccccc1NC(=O)Cn1c(C)nc2ccc(NC(=O)C3CC3)cc2c1=O	-7	-1	-2	4	71*	0	6	5	13	8	2
O=C(CCN1C(=O)/C(=C/c2ccc3c(c2)OCO3)SC1=S)Nc1ccc(C(=O)O)cc1	14	32	19	40	1	-39	.	.	.	.	.
CCC(C)NC(=O)C1CCN(C(=O)N(C)C)CC1 (stereo not given)	5	-10	15	-5	102*	1	-1	-1	-4	-4	-6
Cc1nc2nc(-c3cccs3)cn2nc1C	-3	6	-367	-9	-7	-22	.	.	.	.	.
Cc1cc(NC(=O)c2ccc(N3C(=O)CCC3=O)cc2)no1	3	-2	15	-6	-15	1	.	.	.	.	.
C#CCNC(=O)c1ccc(OCc2ccccc2)cc1Cl	75*	-30	11	63*	64*	-1	70*	67*	87*	80*	69*
CCNC(=O)COC(=O)c1ccc(-c2nc3ccccc3s2)s1	96*	46	-388	96*	99*	-3	87*	96*	101*	93*	11
COc1cc2c(cc1OC)-c1cc3ccc4c(c3c[n+]1CC2)OCO4	50*	-12	-384	11	14	30	26	46	24	12	7
CC(=O)N1CCN(c2cc(N3CCc4ccccc4C3)c(F)cc2[N+](=O)[O-])CC1	-16	-3	28	-26	-8	0	.	.	.	.	.
CSc1nsc(/C=C/Nc2cccc(Cl)c2)c1C#N	67*	.	-184	30	10	-36	-18	-10	-2	0	-5
SMILES	SENP6 inh	Platelet DG rel	SENP8 block-1	SENP8 block-2	SENP7 block	SENP1 FRET inh	SENP8 conf	SENP6 conf	SENP7 conf	Casp3 select	Luc interf
O=C(Nc1ccc2c(c1)OCCO2)c1cc2ccccc2o1	81*	11	0	61*	78*	1	2	84*	97*	80*	79*
Cc1nc(NS(=O)(=O)c2ccccc2)sc1NC(=O)OC(C)C	-4	6	6	1	98*	2	-7	0	-3	-3	-2
COC(=O)c1sc(NC(=S)NC(=O)c2ccccc2Cl)nc1C	62*	-3	13	36	27	-1	-16	-20	-2	13	-1
N#Cc1ccccc1NC(=O)COC(=O)COc1ccccc1[N+](=O)[O-]	-12	4	-27	2	3	3	.	.	.	.	.
Cc1occc1C(=O)Nc1cc(C(C)(C)C)on1	96*	56*	21	93*	97*	-2	93*	95*	102*	97*	95*
Cc1cccc(NC(=O)c2ccoc2C)n1	39	5	-5	5	31	0	.	.	.	.	.
COc1ccc(/C=N/Nc2nc3ccccc3o2)cc1O	45	22	-16	64*	73*	2	84*	84*	97*	82*	82*
Cc1ccc(Cn2cccc(NC(=O)NCc3ccccc3)c2=O)cc1	0	-1	-187	-4	-1	2	.	.	.	.	.
N#Cc1c(NC(=S)NC(=O)c2ccccc2)sc2c1CCC2	0	0	12	-1	8	4	.	.	.	.	.
Clc1cccc(Cl)c1C1Nc2cccc3cccc(c23)N1	42	11	-6	14	8	7	.	.	.	.	.
O=C(Nc1ccc2ccccc2n1)c1ccc(Cl)cc1	56*	-11	0	50*	72*	-1	25	48	59*	59*	16
CCNC(=S)NNC(=O)CSc1nc2ccccc2n1C	0	-3	20	0	4	2	.	.	.	.	.

Compound activity deposited in PubChem by several laboratories.
